Consider 21 compounds from ChEMBL document CHEMBL1177791, “Discovery of piperidin-4-yl-aminopyrimidines as HIV-1 reverse transcriptase inhibitors. N-benzyl derivatives with broad potency against resistant mutant viruses” (Bioorg Med Chem Lett, 2010).

Assay [1] deals with Human immunodeficiency virus type 1 reverse transcriptase (Human immunodeficiency virus 1, UniProt Q72547). In words: Inhibition of wild type HIV1 reverse transcriptase by SPA heteropolymeric assay. A digest of the protocol:
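Recombinant RT, heteropolymeric assay of RNA-dependent DNA polymerase activity with biotinylated primer oligonucleotide and tritiated dNTP substrate; new DNA quantified by capturing biotinylated primer on streptavidin-coated SPA beads; IC50 reported.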

Assay [2] concerns the target Human immunodeficiency virus type 1 reverse transcriptase (Human immunodeficiency virus 1, UniProt Q72547, Y188L). In words: Inhibition of HIV1 reverse transcriptase Y188L mutant by SPA heteropolymeric assay. A digest of the protocol: (§1)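 Recombinant mutant RT, heteropolymeric assay of RNA-dependent DNA polymerase activity. Uses a biotinylated primer oligonucleotide and tritiated dNTP substrate. Newly synthesized DNA is captured via the biotinylated primer on streptavidin-coated scintillation proximity beads and counted. Reported as IC50.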

Assay [3] addresses Human immunodeficiency virus type 1 reverse transcriptase (Human immunodeficiency virus 1, UniProt Q72547, K103N/Y181C). In words: Inhibition of HIV1 reverse transcriptase K103N/Y181C double mutant by SPA heteropolymeric assay. A digest of the protocol: as §1
Assay [4] concerns Human immunodeficiency virus 1. In words: Antiviral activity against HIV1 expressing reverse transcriptase K103N/Y181C double mutant infected in human MT4 cells assessed as reduction in virus-induced cytopathic effect. Format: functional, organism-based. To be noted: Human immunodeficiency virus 1, MT4. A digest of the protocol: (§2)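 Compound incubated with HIV-1-infected MT4 cells in medium containing 10% fetal bovine serum. Read-out was reduction of viral cytopathic effect on the cells, reported as EC50.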

Assay [5] has as its system Human immunodeficiency virus 1. In words: Antiviral activity against HIV1 expressing reverse transcriptase Y188L mutant infected in human MT4 cells assessed as reduction in virus-induced cytopathic effect. Particulars: Human immunodeficiency virus 1, MT4. Type of assay: functional, organism-based. A digest of the protocol:
as §2
For orientation: Cytopathic effects are the visible damage that an infection or toxin causes in cultured cells.

The test system of assay [6] is Human immunodeficiency virus 1. In words: Antiviral activity against HIV1 infected in human MT4 cells assessed as reduction in virus-induced cytopathic effect. Particulars: Human immunodeficiency virus 1, MT4. Type of assay: functional, organism-based.
Assay [7] relates to Human immunodeficiency virus 1. In words: Antiviral activity against HIV1 expressing reverse transcriptase G190A mutant infected in human MT4 cells assessed as reduction in virus-induced cytopathic effect. Type of assay: functional, organism-based. To be noted: Human immunodeficiency virus 1, MT4. A digest of the protocol: as §2
For assay [8], the system named is Human immunodeficiency virus 1. In words: Antiviral activity against wild type HIV1 infected in human MT4 cells assessed as reduction in virus-induced cytopathic effect in presence of 10 % fetal bovine serum. Type of assay: functional, organism-based. To be noted: Human immunodeficiency virus 1, MT4.
Assay [9] has as its system Human immunodeficiency virus 1. In words: Antiviral activity against HIV1 expressing reverse transcriptase V106A mutant infected in human MT4 cells assessed as reduction in virus-induced cytopathic effect. Format: functional, organism-based. Particulars: Human immunodeficiency virus 1, MT4. The procedure, abridged:
as §2

Assay [10] deals with Human immunodeficiency virus 1. In words: Antiviral activity against wild type HIV1 infected in human MT4 cells assessed as reduction in virus-induced cytopathic effect in presence of 40 % human serum. Type of assay: functional, organism-based. To be noted: Human immunodeficiency virus 1, MT4.
Assay [11] has as its system Human immunodeficiency virus 1. In words: Antiviral activity against HIV1 expressing reverse transcriptase K103N/L100I double mutant infected in human MT4 cells assessed as reduction in virus-induced cytopathic effect. Format: functional, organism-based. Particulars: Human immunodeficiency virus 1, MT4. The procedure, abridged:
as §2

For `Cc1cc(C#N)cc(C)c1Oc1nc(NC2CCN(Cc3ccc(C#N)cc3)CC2)ncc1Br`, the IC50 (as a rule, the concentration at which inhibition is half-maximal) in assay [1] was determined as 21 nM; in [2], 41 nM; in assay [3] it was 18 nM.

With `Cc1cc(C#N)cc(C)c1Oc1ccnc(NC2CCN(Cc3ccc(S(C)(=O)=O)cc3)CC2)n1`, the IC50 came to 34 nM in assay [1]; 72 nM in [2]; 20.2 nM in [4]; 16.9 nM in assay [5]; 50 nM in [3].

`Cc1cc(C#N)cc(C)c1Oc1nc(NC2CCN(Cc3ccc(C(N)=O)cc3Cl)CC2)ncc1Br`: the half-inhibitory concentration (IC50) in assay [1] was found to be 131 nM; in assay [2], 519 nM; in assay [4] it was 52.7 nM; in [6] it was 41.5 nM; in assay [5] it was 30.2 nM; in assay [3] it was 69 nM.

As to `Cc1cc(C#N)cc(C)c1Oc1nc(NC2CCN(Cc3ccc(S(C)(=O)=O)cc3Cl)CC2)ncc1Br`, the IC50 in assay [1] came to 45 nM; in [2], 216 nM; in [4], 7.3 nM; in [7], 1.8 nM; in [8], 6.1 nM; in assay [6] it was 6.1 nM. Moreover, the IC50 in [9] is 2 nM; in assay [5], 2.8 nM; in [10], 48.7 nM; in assay [3], 28 nM; in assay [11], 5.9 nM.

Take `Cc1cc(C#N)cc(C)c1Oc1ccnc(NC2CCN(Cc3ccc(S(N)(=O)=O)cc3Cl)CC2)n1`: the IC50 is 84 nM in [1]; 105 nM in assay [2]; 21.4 nM in assay [4]; 4.4 nM in [6]; 1.4 nM in assay [5]; 25 nM in assay [3].

On to `Cc1cc(C#N)cc(C)c1Oc1nc(NC2CCN(Cc3ccc(Cl)cc3)CC2)ncc1Br`, for which the IC50 in assay [1] is 152 nM; in assay [2], 793 nM; in assay [3], 129 nM.

With `Cc1cc(C#N)cc(C)c1Oc1nc(NC2CCN(Cc3ccccc3)CC2)ncc1Br`, the half-inhibitory concentration (IC50) was 19 nM in [1]; 70 nM in [2]; > 100 nM in assay [4]; 6.5 nM in assay [6]; 9.1 nM in [5]; 15 nM in assay [3].

On to `Cc1cc(C#N)cc(C)c1Oc1nc(NC2CCN(Cc3ccccc3C#N)CC2)ncc1Br`, for which the IC50 in assay [1] turned out to be 29 nM; in assay [2], 43 nM; in assay [3], 62 nM.

As to `Cc1cc(C#N)cc(C)c1Oc1nc(NC2CCN(Cc3ccc(S(C)(=O)=O)cc3)CC2)ncc1Br`, the half-maximal inhibitory concentration (IC50) in [1] was 28 nM; in [2], 28 nM; in assay [4], 35.7 nM; in assay [6], 5.2 nM; in assay [5], < 1.2 nM; in [3] it was 14 nM.

Regarding `Cc1cc(C#N)cc(C)c1Oc1ccnc(NC2CCN(Cc3ccc(S(C)(=O)=O)cc3Cl)CC2)n1`, the concentration for half-maximal inhibition (IC50) in [1] is 22 nM; in assay [2], 263 nM; in [4] it was 67.2 nM; in assay [6], 24.6 nM; in [5] it was 46.5 nM; in assay [3], 30 nM.

As for `Cc1cc(C#N)cc(C)c1Oc1nc(NC2CCN(Cc3cccc(C#N)c3)CC2)ncc1Br`, the IC50 in [1] is 23 nM; in [2] it was 37 nM; in assay [3], 27 nM.

As to `Cc1cc(C#N)cc(C)c1Oc1nc(NC2CCN(c3ccccc3)C2)ncc1Br` (centres undefined), the values for the IC50 in [1], in assay [2] and in assay [3] were 67 nM, 718 nM and > 1000 nM, respectively.

In the case of `Cc1cc(C#N)cc(C)c1Oc1ccnc(NC2CCN(Cc3ccccc3)CC2)n1`, the IC50 was 87 nM in assay [1]; 372 nM in [2]; > 100 nM in assay [4]; 3.3 nM in assay [6]; 43.6 nM in assay [5]; 216 nM in assay [3].

As to `Cc1cc(C#N)cc(C)c1Oc1ccnc(NCCC(=O)Nc2ccc(S(N)(=O)=O)cc2Cl)n1`, the IC50 is 900 nM in assay [1], > 10000 nM in [2] and > 1000 nM in [3].

`Cc1cc(C#N)cc(C)c1Oc1nc(NC2CCN(Cc3ccc(S(N)(=O)=O)cc3Cl)CC2)ncc1Br`: the IC50 in [1] came out at 90 nM; in [2], 208 nM; in [4], 18.9 nM; in assay [7] it was 6 nM; in assay [8], 9.9 nM; in [6], 9.9 nM. The IC50 in [9] is 2.3 nM; in assay [5], 3.2 nM; in assay [10], 61.5 nM; in [3], 21 nM; in [11], 9.1 nM.

As for `Cc1cc(C#N)cc(C)c1Oc1nc(NC2CCN(Cc3ccc(C#N)cc3Cl)CC2)ncc1Br`, the IC50 was 146 nM in [1]; 67.4 nM in assay [4]; 17.6 nM in assay [6]; 11.6 nM in assay [5]; 159 nM in assay [3].

Regarding `Cc1cc(C#N)cc(C)c1Oc1nc(NC2CCN(Cc3cccc(Cl)c3)CC2)ncc1Br`, the IC50 was 241 nM in [1] and 229 nM in [3].

On to `Cc1cc(C#N)cc(C)c1Oc1nc(NC2CCN(c3ccccc3)CC2)ncc1Br`, for which the values for the IC50 in [1], in assay [2] and in assay [3] were 192 nM, 334 nM and 112 nM, respectively.

On to `Cc1cc(C#N)cc(C)c1Oc1nc(NC2CCN(Cc3ccc(C(=O)O)cc3Cl)CC2)ncc1Br`, for which the half-inhibitory concentration (IC50) in assay [1] stood at 32 nM; in assay [2], 86 nM; in assay [4], 74.2 nM; in assay [6], 3.9 nM; in assay [3], 28 nM.

As to `O=C1Nc2ccc(Cl)cc2[C@@](C#CC2CC2)(C(F)(F)F)O1` [EFAVIRENZ], the IC50 in assay [7] was 6 nM; in assay [9] it was 5.7 nM; in assay [5], > 1000 nM; in assay [11], > 500 nM.

As to `Cc1cc(C#N)cc(C)c1Oc1nc(Nc2ccc(C#N)cc2)nc(N)c1Br` [ETRAVIRINE], the IC50 in assay [7] stood at 1.1 nM; in [5], 3.1 nM; in assay [10], 25.9 nM; in assay [11], 9.5 nM.
